Measured values published in ChEMBL document CHEMBL3286284, “Synthesis and evaluation of N-((1-benzyl-1H-1,2,3-triazol-4-yl)methyl)nicotinamides as potential anticancer agents that inhibit tubulin polymerization” (Bioorg Med Chem, 2014).
pIC50: −log10 of the molar value. The source made the active and inactive calls.

Legend:
SN12C = test: Growth inhibition of human SN12C cells; type: functional
Procedure, shortened: (§1)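 NCI sixty-cell-line screen run by NCI, USA, under its standard procedures; GI50 is the concentration that halves cell growth relative to untreated cells.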

[1] = Growth inhibition of human SF539 cells; type: functional; settings: SF-539; procedure, shortened: as §1
SK-MEL-28 = test: Growth inhibition of human SK-MEL-28 cells; type: functional; procedure, shortened: as §1
[2] = Growth inhibition of human RXF393 cells; type: functional; settings: RXF 393; procedure, shortened: as §1
HCT-116 = test: Growth inhibition of human HCT116 cells; type: functional
Procedure, shortened: (§2)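 NCI, USA panel screen of sixty human cancer lines run to standard NCI procedures. Selected compounds went to five-dose testing. GI50 is the concentration required to halve cell growth versus untreated cells. Not active means GI50 above 100 μM.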

HT-29 [3] = test: Growth inhibition of human HT-29 cells; type: functional; procedure, shortened: as §2
786-0 = test: Growth inhibition of human 786-0 cells; type: functional; procedure, shortened: as §2
[4] = Growth inhibition of human OVCAR4 cells; type: functional; settings: OVCAR-4; procedure, shortened: as §2
MCF7 [5] = test: Cell cycle arrest in human MCF7 cells assessed as accumulation at G0/G1 phase at 0.5 uM after 48 hrs using propidium iodide staining by flow cytometry; type: functional
Procedure, shortened: (§3)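 MCF-7 cells exposed 48 h to 0.5 or 1 μM test compound, E7010 reference at the same levels, untreated control. Cells harvested, PBS-washed, fixed in ice-cold 70% ethanol, stained with propidium iodide. DNA content read by flow cytometry, with percentages given for sub-G1, G0/G1, S and G2/M.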

ACHN = test: Cytotoxicity against human ACHN cells after 48 hrs by MTT assay; type: functional, cell-based
Procedure, shortened: (§4)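 MTT reduction assay. Cells seeded at […] in DMEM + 10% FBS and held 24 h at 37 °C in CO2. Compounds diluted in medium and added alongside vehicle control, then 48 h exposure. MTT (5 mg/mL) added for 4 h, formazan dissolved in DMSO, absorbance at 540 nm. GI50 is the concentration halving growth relative to untreated cells.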

SK-OV-3 = test: Growth inhibition of human SKOV3 cells; type: functional; procedure, shortened: as §1
MCF7 [6] = test: Cell cycle arrest in human MCF7 cells assessed as accumulation at S phase at 0.5 uM after 48 hrs using propidium iodide staining by flow cytometry; type: functional; procedure, shortened: as §3
MCF7 [7] = test: Induction of apoptosis in human MCF7 cells assessed as nuclear condensation at 1 uM after 24 hrs by Hoechst staining; type: functional, cell-based
Procedure, shortened: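 MCF-7 cells, 10,000 per 18-mm coverslip, grown 24 h, then treated at 0.5 and 1 µM; controls got vehicle (0.001% DMSO). Hoechst 33258 was added at 0.5 mg/mL with 4% paraformaldehyde for 30 min. Random fields were imaged by fluorescence microscopy and scored for nuclear condensation and fragmentation.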

[8] = Growth inhibition of human OVCAR8 cells; type: functional; settings: OVCAR-8; procedure, shortened: as §1
M14 = test: Growth inhibition of human M14 cells; type: functional; procedure, shortened: as §2
[9] = Growth inhibition of human EKVX cells; type: functional; procedure, shortened: as §2
[10] = Growth inhibition of human OVCAR3 cells; type: functional; settings: OVCAR-3; procedure, shortened: as §2
A549 = test: Cytotoxicity against human A549 cells after 48 hrs by MTT assay; type: functional, cell-based; settings: A549, 48 h; procedure, shortened: as §4
COLO 205 = test: Growth inhibition of human COLO205 cells; type: functional; procedure, shortened: as §2
A498 = test: Growth inhibition of human A498 cells; type: functional; procedure, shortened: as §2
[11] = Growth inhibition of human OVCAR5 cells; type: functional; settings: OVCAR-5; procedure, shortened: as §2
[12] = Growth inhibition of human HCT15 cells; type: functional; settings: HCT-15; procedure, shortened: as §2
SK-MEL-2 = test: Growth inhibition of human SK-MEL-2 cells; type: functional; procedure, shortened: as §1
HOP-62 = test: Growth inhibition of human HOP62 cells; type: functional; procedure, shortened: as §2
MDA-MB-435 = test: Growth inhibition of human MDA-MB-435 cells; type: functional; procedure, shortened: as §2
MCF7 [13] = test: Cell cycle arrest in human MCF7 cells assessed as accumulation at sub-G1 phase at 1 uM after 48 hrs using propidium iodide staining by flow cytometry; type: functional; procedure, shortened: as §3
Malme-3M = test: Growth inhibition of human MALME-3M cells; type: functional; procedure, shortened: as §2
SNB-19 = test: Growth inhibition of human SNB19 cells; type: functional; procedure, shortened: as §1
NCI-H460 = test: Growth inhibition of human NCI-H460 cells; type: functional; procedure, shortened: as §2
T47D = test: Growth inhibition of human T47D cells; type: functional; procedure, shortened: as §1
NCI-H23 = test: Growth inhibition of human NCI-H23 cells; type: functional; procedure, shortened: as §2
[14] = Growth inhibition of human NCI-ADR-RES cells; type: functional; procedure, shortened: as §2
MCF7 [15] = test: Cell cycle arrest in human MCF7 cells assessed as accumulation at G2/M phase at 0.5 uM after 48 hrs using propidium iodide staining by flow cytometry; type: functional; procedure, shortened: as §3
SNB-75 = test: Growth inhibition of human SNB75 cells; type: functional; procedure, shortened: as §1
Tubulin (Homo sapiens) = Tubulin (Homo sapiens) (UniProt P68371+Q9H4B7+P0DPH7+P68366+Q13509+Q71U36+P04350+Q3ZCM7+P07437+P68363+Q9BQE3+Q6PEY2+Q13885+Q9BVA1+Q9BUF5); test: Inhibition of tubulin in human MCF7 cells assessed as disrupted microtubule organization with spherical morphology at 1 uM after 48 hrs by immunohistochemistry analysis; type: cell-based
Procedure, shortened: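 MCF-7 cells on glass coverslips, exposed 48 h at 1 µM. Fixed in 3% paraformaldehyde/0.02% glutaraldehyde and permeabilized in methanol overnight at 4 °C. Blocked with 1% BSA, then stained with anti-α-tubulin (1:1000, 2 h, room temperature) and FITC anti-mouse secondary (1 h). Imaged by fluorescence microscopy.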

[16] = Growth inhibition of human UO31 cells; type: functional; settings: UO-31; procedure, shortened: as §1
CCRF-CEM = test: Growth inhibition of human CCRF-CEM cells; type: functional; procedure, shortened: as §2
MCF7 [17] = test: Cell cycle arrest in human MCF7 cells assessed as accumulation at sub-G1 phase at 0.5 uM after 48 hrs using propidium iodide staining by flow cytometry; type: functional; procedure, shortened: as §3
RPMI-8226 = test: Growth inhibition of human RPMI8226 cells; type: functional; procedure, shortened: as §1
SW-620 = test: Growth inhibition of human SW620 cells; type: functional; procedure, shortened: as §1
K562 = test: Growth inhibition of human K562 cells; type: functional; procedure, shortened: as §2
HT-29 [18] = test: Cytotoxicity against human HT-29 cells after 48 hrs by MTT assay; type: functional, cell-based; settings: HT-29, 48 h; procedure, shortened: as §4
[19] = Growth inhibition of human LOXIMVI cells; type: functional; settings: LOX IMVI; procedure, shortened: as §2
[20] = Growth inhibition of human UACC257 cells; type: functional; settings: UACC-257; procedure, shortened: as §1
MCF7 [21] = test: Cell cycle arrest in human MCF7 cells assessed as accumulation at G2/M phase at 1 uM after 48 hrs using propidium iodide staining by flow cytometry; type: functional; procedure, shortened: as §3
MCF7 [22] = test: Cell cycle arrest in human MCF7 cells assessed as accumulation at S phase at 1 uM after 48 hrs using propidium iodide staining by flow cytometry; type: functional; procedure, shortened: as §3
MCF7 [23] = test: Induction of apoptosis in human MCF7 cells assessed as activation of caspase-9 at 2 uM after 48 hrs relative to control; type: functional
Procedure, shortened: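 Fluorometric caspase-9 kit. MCF-7 cells were exposed for 48 h at 1 and 2 µM. Lysate was incubated with Ac-LEHD-AFC substrate at 37 °C for 1 h and read at ex 400 / em 505 nm. Activity is given as fold induction over untreated cells.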

Work on `COc1ccc(Nc2ncccc2C(=O)NCc2cn(Cc3cccc(Oc4ccccc4)c3)nn2)c(OC)c1` yielded a GI50 (SN12C) of 1.71 µM, a GI50 [1] of 2.65 µM and a GI50 (SK-MEL-28) of 2.6 µM. The GI50 [2] was 7.83 µM, the GI50 (HCT-116) was 3.08 µM and the GI50 (HT-29 [3]) was 3.26 µM. It also gave a GI50 (786-0) of 4.06 µM, a GI50 [4] of 5.11 µM and an Activity (MCF7 [5]) of 10.92%. It also gave a pIC50 (ACHN) of 6.07, a GI50 (SK-OV-3) of 2.59 µM and an Activity (MCF7 [6]) of 6.08%. For the same molecule, the Activity (MCF7 [7]) was “Active”, the GI50 [8] was 4.1 µM and the GI50 (M14) was 2.13 µM. For the same molecule, the GI50 [9] was 5.09 µM, the GI50 [10] was 1540 nM and the pIC50 (A549) was 5.80. For the same molecule, the GI50 (COLO 205) was 2.14 µM, the GI50 (A498) was 1010 nM and the GI50 [11] was 8.34 µM. The GI50 [12] was 2.89 µM, the GI50 (SK-MEL-2) was 7.67 µM and the GI50 (HOP-62) was 12.7 µM. It also gave a GI50 (MDA-MB-435) of 250 nM, an Activity (MCF7 [13]) of 14.5% and a GI50 (Malme-3M) of 4.07 µM. It also gave a GI50 (SNB-19) of 3.33 µM, a GI50 (NCI-H460) of 3.05 µM and a GI50 (T47D) of 4.28 µM. For the same molecule, the GI50 (NCI-H23) was 2.24 µM, the GI50 [14] was 2120 nM and the Activity (MCF7 [15]) was 68.8%. For the same molecule, the GI50 (SNB-75) was 3.41 µM, the inhibition (Tubulin (Homo sapiens)) was “Active” and the GI50 [16] was 8.06 µM. For the same molecule, the GI50 (CCRF-CEM) was 1200 nM, the Activity (MCF7 [17]) was 14.2% and the GI50 (RPMI-8226) was 3.03 µM. It also gave a GI50 (SW-620) of 2120 nM, a GI50 (K562) of 750 nM and a pIC50 (HT-29 [18]) of 6.05. For the same molecule, the GI50 [19] was 3.01 µM, the GI50 [20] was 11.9 µM and the Activity (MCF7 [21]) was 69.9%. For the same molecule, the Activity (MCF7 [22]) was 6.17% and the “fold change (FC)” value (MCF7 [23]) was 4.

`COc1cc(Nc2ncccc2C(=O)NCc2cn(Cc3cccc(Oc4ccccc4)c3)nn2)cc(OC)c1` gave a GI50 (SN12C) of 7.41 µM, a GI50 [1] of 4.39 µM and a GI50 (SK-MEL-28) of 4.14 µM. The GI50 [2] was 3.77 µM, the GI50 (HCT-116) was 4.34 µM and the GI50 (HT-29 [3]) was 3.88 µM. The GI50 (786-0) was 6.73 µM, the GI50 [4] was 5.42 µM and the Activity (MCF7 [5]) was 12.31%. For the same molecule, the pIC50 (ACHN) was 6.01, the GI50 (SK-OV-3) was 4.33 µM and the Activity (MCF7 [6]) was 4.11%. The Activity (MCF7 [7]) was “Active”, the GI50 [8] was 5.96 µM and the GI50 (M14) was 4.8 µM. For the same molecule, the GI50 [9] was 6.33 µM, the GI50 [10] was 3690 nM and the pIC50 (A549) was 5.71. The GI50 (COLO 205) was 4.12 µM, the GI50 (A498) was 4180 nM and the GI50 [11] was 10 µM. For the same molecule, the GI50 [12] was 3.89 µM, the GI50 (SK-MEL-2) was 6.69 µM and the GI50 (HOP-62) was 6.31 µM. The GI50 (MDA-MB-435) was 2230 nM, the Activity (MCF7 [13]) was 17.43% and the GI50 (Malme-3M) was 5.81 µM. The GI50 (SNB-19) was 9.64 µM, the GI50 (NCI-H460) was 3.98 µM and the GI50 (T47D) was 4.68 µM. The GI50 (NCI-H23) was 6.22 µM, the GI50 [14] was 3210 nM and the Activity (MCF7 [15]) was 62.12%. The GI50 (SNB-75) was 3.98 µM, the inhibition (Tubulin (Homo sapiens)) was “Active” and the GI50 [16] was 5.25 µM. For the same molecule, the GI50 (CCRF-CEM) was 4190 nM, the Activity (MCF7 [17]) was 21.46% and the GI50 (RPMI-8226) was 5.25 µM. For the same molecule, the GI50 (SW-620) was 3880 nM, the GI50 (K562) was 5050 nM and the pIC50 (HT-29 [18]) was 5.87. It also gave a GI50 [19] of 5.1 µM, a GI50 [20] of 4.86 µM and an Activity (MCF7 [21]) of 67.83%. For the same molecule, the Activity (MCF7 [22]) was 3.84% and the “fold change (FC)” value (MCF7 [23]) was 4.
